Most compounds without a hit are left out; they make up all but 1.6% or so of the library.
PG9 binder: small molecules binding HIV-1 gp120 antibody PG9; TR-FRET gp120-PG9 antibody binding; hit rate 0.43% among 360,000; inhibition, % at 6.7 µM; in the data active means inhibition above about 8.5%
NR2E3 ag-1: activates human NR2E3 receptor | Q9Y5X4 | CHO-S Gal4-NCOR/VP16-NR2E3 two-hybrid, luciferase | inhibition of corepressor binding, % at 3.98 µM | hit rate 0.35% among 360,000 | AID 602229;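 active means inhibition above the mean of all tested compounds plus 3 SD, cut at about 70% in these data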;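 further: 0% = DMSO with NR2E3 transfected cells and 100% = cells lacking NR2E3 construct; higher means lower luciferase signal from less NR2E3 corepressor binding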
PKA-R2B activ: activates the human PKA-R2B holoenzyme complex. P22694+P31323. PKA-R2B holoenzyme dissociation, Cy5-IP20 fluorescence polarization; R2B truncated from residue 108, S112A mutant; 0% DMSO only, 100% 113 µM cGMP. activation, % at 11.4 µM. hit rate 0.079% among 340,000;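 active means activation above a cutoff set at the mean over all compounds plus 3 SD, cut at about 18% in these data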;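 further: higher means more holoenzyme dissociation and a rise in polarization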
PKA-R1A act: PKA-R1A complex activation; PKA-R1A dissociation, Cy5-IP20 fluorescence polarization; scaled: DMSO 0%, 113 µM cGMP 100%; hit rate 0.083% among 340,000; P00514+P68181; activation, % at 11.4 µM;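 active means percent activation above the mean of all tested compounds plus 3 SD, cut at about 19% in these data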;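 further: higher means more PKAc released from R1A so a rise in polarization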
NR2E3 ag-2: NR2E3 (human) agonism | Q9Y5X4 | GST-NR2E3/biotin-RetCOR TR-FRET, 1536-well | inhibition of corepressor binding, % at 4.78 µM | hit rate 0.12% among 320,000;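 active means percent inhibition above the cutoff of mean plus 3 SD of all tested compounds, set per screening campaign, cut at about 20% in these data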;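 further: 0% = DMSO wells and 100% = biotin wells as full block of FRET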
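System: GST-tagged NR2E3 plus biotinylated RetCOR corepressor; Amount: 1.35 nM GST-tagged NR2E3 final; Dosing: single nominal compound dose of 4.8 µM; Schedule: 5 h incubation at 4 °C; Technique: TR-FRET with europium anti-GST and streptavidin-D2, 340 nm excitation; Controls: biotin wells as high control, 0.6% DMSO wells as low control.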
Rev-erbA mod: modulators of human Rev-erb alpha DNA binding | AID 1259318 | P20393 | Rev-erbα–FITC-DNA binding, fluorescence polarization, 90 min | hit rate 0.79% among 370,000 | activity, % at 10 µM;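 active means activity above about 14%, limit read from the data; passing the limit was not always enough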;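 further: 0% = DMSO wells with 35 nM protein and 100% = DMSO wells with 750 nM protein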
NR2E3 agonist cf: confirmation of human NR2E3 nuclear receptor agonists; shares compounds with NR2E3 ag-2; cell-free NR2E3 corepressor release, TR-FRET, 5 h; activation (reported as inhibition), % at 3.98 µM; hit rate 39% among 360; AID 2379; in the data active means activation above about 20%
PPARg-NCOR2 ag: counter-screen for NR2E3 agonists: human PPARgamma-NCOR2 interaction agonists. hit rate 45% among 360. inhibition, % at 3.98 µM. shares compounds with NR2E3 ag-2. TR-FRET PPARg-NCOR2 coregulator interaction, biochemical. AID 504787; in the data active means inhibition above about 20%;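 further: 0% = DMSO vehicle and 100% = wells without protein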
PG9 bind confirm: PG9 antibody binding, confirmed; shares compounds with PG9 binder; TR-FRET PG9 antibody binding, biochemical; inhibition, % at 6.7 µM; hit rate 90% among 1,500; in the data active means inhibition above about 9%
PGV04 Ab binding: binds control antibody PGV04 in PG9 binder counter-screen; inhibition, % at 6.7 µM; hit rate 95% among 1,500; TR-FRET PGV04 antibody-gp120 binding, biochemical; shares compounds with PG9 binder; AID 651604; in the data active means inhibition above about 9.5%
Rev-erbA confirm: confirmation of modulators of human Rev-erb alpha DNA binding | activation, % at 25 µM | Rev-erb alpha FITC-DNA binding, fluorescence polarization, 90 min | hit rate 61% among 3,000 | shares compounds with Rev-erbA mod;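 active means activation at or above a set limit, or at least 3 SD above the negative control mean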;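 further: 0% = 35 nM protein with DMSO and 100% = 750 nM protein high control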
RORg counter: RORgamma DNA-binding activity, dose-response counter-screen; IC50, µM; hit rate 8% among 910; shares compounds with Rev-erbA mod; purified RORgamma protein-FITC-DNA binding, fluorescence polarization;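 active means Compounds whose fitted half-maximal concentration for disrupting protein-DNA binding is below 10 micromolar; the record names Rev-erb in its text, so the target is in doubt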
* marks the source's active call; other numbers are inactive results.

For COC(=O)c1cc2c(c3c4cc(F)ccc4n(S(=O)(=O)c4cccc(C)c4)c13)C(=O)N(Cc1ccc(C(F)(F)F)cc1)C2 the results were PG9 binder 1.2 and Rev-erbA mod 0.2.
For COc1ccc(C(=O)NNC(=O)C(Cc2ccc(O)cc2)NC(=O)c2ccccc2NC(=O)c2ccc(OC)cc2)cc1 (configuration not stated) the results were PG9 binder -0.6, NR2E3 ag-1 12.6, PKA-R2B activ -17.3, PKA-R1A act -0.6, NR2E3 ag-2 39.9*, Rev-erbA mod 44.9*, NR2E3 agonist cf 21.9*, PPARg-NCOR2 ag -4.8, Rev-erbA confirm 35.9* and RORg counter >40.
`CCc1cc2cc(C(=O)Nc3ccc(C)cc3)sc2s1` gave PG9 binder 31.3*, NR2E3 ag-1 0.7, PKA-R2B activ 10.5, PKA-R1A act 0.3, NR2E3 ag-2 33.3*, Rev-erbA mod 44.8*, NR2E3 agonist cf 20.4*, PPARg-NCOR2 ag 22.9*, PG9 bind confirm 29.2*, PGV04 Ab binding 35.7* and Rev-erbA confirm 16.5*.
O=C(O)CCc1ccc(-c2ccc(Br)cc2)o1 was read as PG9 binder 29.4*, NR2E3 ag-1 -58.5, PKA-R2B activ -2.2, PKA-R1A act 8.1, NR2E3 ag-2 34.6*, Rev-erbA mod -1.2, NR2E3 agonist cf 36.3*, PPARg-NCOR2 ag 32.2*, PG9 bind confirm 37.0* and PGV04 Ab binding 45.3*.
Screening CCc1cccc(NC(=O)Cn2c(=O)c3cccn3c3ccccc32)c1 returned PG9 binder 25.6*, NR2E3 ag-1 -4.0, PKA-R2B activ -1.6, PKA-R1A act 2.6, NR2E3 ag-2 26.1*, Rev-erbA mod 28.1*, NR2E3 agonist cf 10.4, PPARg-NCOR2 ag 11.6, PG9 bind confirm 28.2*, PGV04 Ab binding 35.8* and Rev-erbA confirm 14.7.
COc1cccc(CNC(=O)CCCn2c(=S)[nH]c3cc4c(cc3c2=O)OCO4)c1 was read as PG9 binder 27.6*, NR2E3 ag-1 -1.6, PKA-R2B activ -4.5, PKA-R1A act -12.5, NR2E3 ag-2 26.2*, Rev-erbA mod 86.0*, NR2E3 agonist cf 31.3*, PPARg-NCOR2 ag 35.9*, PG9 bind confirm 15.2*, PGV04 Ab binding 22.8*, Rev-erbA confirm 57.2* and RORg counter >40.
CCC(=O)Nc1ccc(NC(=O)CSc2nc3cc4c(cc3cc2C)CCC4)cc1 was read as PG9 binder 1.3, NR2E3 ag-1 -29.0, PKA-R2B activ -12.5, PKA-R1A act -7.9, NR2E3 ag-2 2.5 and Rev-erbA mod 16.2.
`COC(=O)C1=C(C)N(Cc2ccc(C(F)(F)F)cc2)C(=NCc2ccc(C(F)(F)F)cc2)NC1c1ccccc1C(F)(F)F` (configuration not stated) gave PG9 binder -0.2 and Rev-erbA mod -2.3.
C=CCN(CC#CC(=C)C)Cc1ccc(OC)cc1OC was read as Rev-erbA mod -3.6.
For Cn1c(CNC(=O)C2CCCCC2)cc2ccccc21 the results were PG9 binder 0.7, NR2E3 ag-1 16.0, PKA-R2B activ -5.3, PKA-R1A act -9.8, NR2E3 ag-2 1.7 and Rev-erbA mod 0.0.
Cc1cccc(-c2cccc3c4c([nH]c23)[C@@H]2C[C@H](N(C)C(=O)c3ccco3)[C@H]([C@H](C)O)CN2CC4)c1 was read as Rev-erbA mod -0.1.
`COc1ccc(C(C(=O)N(C)C2CCCC2)N(Cc2ccc(F)cc2)C(=O)c2csc(N3CCOCC3)n2)cc1OC` (configuration not stated) gave Rev-erbA mod -3.4.
`CCOc1ccccc1NC(=O)CSc1nc(N)c(C#N)cc1C#N` gave PG9 binder 66.3*, NR2E3 ag-1 0.0, PKA-R2B activ -5.5, PKA-R1A act 0.0, NR2E3 ag-2 43.1*, Rev-erbA mod 83.7*, NR2E3 agonist cf 33.5*, PPARg-NCOR2 ag 54.3*, Rev-erbA confirm 46.4* and RORg counter >40.
Screening COC(=O)[C@]12C[C@H](CC(=O)N3CCCC3)C(=O)N(Cc3ccccc3)C1=C[C@H](C1CCCC1)O[C@@H]2C returned PG9 binder 1.4 and Rev-erbA mod -0.4.
COc1ccc(-c2c(C)sc(NC(=O)c3ccnn3C)c2C#N)cc1 was read as PG9 binder 51.7*, NR2E3 ag-1 -7.8, PKA-R2B activ -4.8, PKA-R1A act -4.5, NR2E3 ag-2 29.9*, Rev-erbA mod 47.0*, NR2E3 agonist cf 9.4, PPARg-NCOR2 ag 20.9*, PG9 bind confirm 59.6*, PGV04 Ab binding 60.8* and Rev-erbA confirm 26.8*.
Cc1ccc(C(=O)C2=C(O)C(=O)N(Cc3cccnc3)C2c2ccc(OC(C)C)cc2)o1 (configuration not stated) was read as PG9 binder 35.4*, NR2E3 ag-1 12.9, PKA-R2B activ -2.8, PKA-R1A act -3.6, NR2E3 ag-2 21.7*, Rev-erbA mod 2.1, NR2E3 agonist cf 5.8, PPARg-NCOR2 ag 12.5, PG9 bind confirm 43.9* and PGV04 Ab binding 49.9*.
